In the EternaBench riboswitch data:

Tested on: MS2 coat protein
Assay: apparent Kd, MS2 coat protein; higher = weaker binding; RNA-MaP array; FMN 200 µM where present
Summary of the method: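 Green signal was scaled to red-channel RNA signal and control-cluster median Fmax, and the apparent Kd was taken as the median of filtered per-cluster binding-curve fits. The binding series used SNAP-549-labelled MS2 coat protein from 0.7 or 1.5 nM, doubling to 3 µM, on designs transcribed by stalled E. coli RNA polymerase on Illumina sequencing-chip clusters. Each series ran without and then with constant ligand in 100 mM Tris-HCl pH 7.5, 80 mM KCl, 4 mM MgCl2, BSA, DTT, yeast tRNA and Tween-20.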

[1] = designed as: ON switch for flavin mononucleotide, no ligand
[2] = ligand present: flavin mononucleotide, designed as: ON switch for flavin mononucleotide
[3] = designed as: OFF switch for flavin mononucleotide, no ligand
[4] = ligand present: flavin mononucleotide, designed as: OFF switch for flavin mononucleotide

Sequence	apparent Kd [1]	apparent Kd [2]	apparent Kd [3]	apparent Kd [4]
GGGUACAUCGGAGGAUAUCAUGUAAAUACAUGAGGAUCACCCAUGUCGAUGGAAACAUCGGAGAUUGAGAAGGCCGAUGUACCG	9.76 nM	5.01 nM	–	–
UUAUUAGCAGGAUAUAUCCAGGAUCACAUGAGGAUCACCCAUGUGACCGCUUGAGAUUCUAUAGAAGGGCUUUAUU	–	–	19.6 nM	18.1 nM
GGAUAGGACAGAGGAUAUACGUGCUAGAGAUACUAGCAAAAGUUCCUCACAUGAGGAUCACCCAUGUAGAAGGCUGUCCUAUCG	–	–	65.5 nM	214 nM
GAGCGGGAAACAUGAGGAUCACCCAUGUAGUAAAUCCUCACGUAGGAUAUGCACACGAGAAGUGUGCAGAAGGGCGACCCGGUC	–	–	79.6 nM	183 nM
AGUCGGAGCAGAGGAUAUACAUGAGGAUCACCCAUGUAAUAUGAUCUAGCCAGGAAACUGGCAAUGUAGAAGGCUGCUCCGACA	–	–	92.3 nM	797 nM
CGUUUAUUUAUGGGUUUAUAUUAUGAGGAUAUCAAUAUUUUAUACAUGAGGAUCACCCAUGUUACUGAGAAGGCAUAAUUAACG	10.9 nM	6.44 nM	–	–
AGGGUUGUGCUAGGAUAUCCAGGUUUGCAACAAGGAGAAGGAGCACAUGAGGAUCACCCAUGUUCUCAAAGGCCAUGGCAAUAU	–	–	12.4 nM	56.3 nM
UACGUACAGAAGUACUCCGGGUCCAGAAGGGACAUGAGGAUCACCCAUGUACCGUUGAUUGCUUGUCAGGAUAUGGACCCGGCC	–	–	7.29 nM	28.5 nM
AAUUUACAUGAGGAUCACCCAUGUGAGGAUAUGAUACUAUGUACUUCGGUACAUAGUAUCAGAAGGCAUGUGGA	–	–	129 nM	37.1 nM
CAGCUGAAUGUGAGGAUAUCUAGAGCUGCGGCUCUAGAGAAGGCACAUGAGGAUCACCCAUGUCUCAACAGCUG	–	–	40.7 nM	294 nM
CUCAUGUGAGGAUAUCAGUAGUAAAAAAAUAAAAUUACUACUGAGAAGGCACAUGAGGAUCACCCAUGUGCCUU	–	–	15.6 nM	12.9 nM
CAGGUAGACUGAGGAUAUACACUAAACAGCUAGUCUAUCUAGCUGAUCACAUGAGGAUCACCCAUGUAGAAGGCAGUCUGCCUG	–	–	19.6 nM	56.5 nM
CCUCGCCCUCUUGCACAUGAGGAUCACCCAUGUUUUACGUACUAGGAUAUAGCUAUGUUCAAUCGUUAGAAGGAGUUCAUGGAU	–	–	110 nM	105 nM
CAGUACUGAGGAUAUACAUGAGGAUCACCCAUGUGUCUAAGGUAGGAUACUACCAUUAGUAGAAGGCAGUACUG	–	–	12.4 nM	18.1 nM
GCCAUCACAUGAGGAUAUGCUCCCGUUUCGGGAGCAGAAGGCGUGUCAUAAGACAUGAGGAUCACCCAUGUAGCUAAGAUGGCA	321 nM	12.6 nM	–	–
CAUUUGUGAGGAUAUCAGGUGUGCUAGCGUACUGGUACAUCUGAGAAGGCACAUGAGGAUCACCCAUGUUCCUU	–	–	12.8 nM	30 nM
UCAUGGAAGCAGGAUAUGCUUGUUUAAUUGUUUGCAGAAGGGCUAACAUGAGGAUCACCCAUGUAAGAGGUCUA	–	–	45.8 nM	34.1 nM
AAGAAGCUCACAGGAUAUCAGUAUAUGCGAUCUAGCGUAUUAAUGAACUGCUGAGAAGGGUGAGACAUGAGGAUCACCCAUGUA	23.3 nM	62.2 nM	–	–
GGUGCACGCACAGGAUAUCCGGCGGCGCUCGUCGGAGAAGGGUGACAUGAGGAUCACCCAUGUACGUGCAACUCAGUUUGAGUG	42.5 nM	33.9 nM	–	–
AACAGUAUAGGAUAUACAUGAGGAUCACCCAUGUGAGAAUUAAGUGGCGUACCACUAAGUAGAAGGAUACUGGA	–	–	50.8 nM	222 nM
ACAUGAGGAUCACCCAUGUUAUCCGGGACUUCAAUUGUUUCUAGAAGGCUGUUUACUUGUUAGUCAGAGGAUAUAGAAUCAAAU	–	–	10.7 nM	11.4 nM

Sequence	apparent Kd [1]	apparent Kd [2]	apparent Kd [3]	apparent Kd [4]
GUCUCGAUGUAAGGAUAUGCAGUGGAUAACACUGCAGAAGGUACAUGAGGAUCACCCAUGUAACUCUAAUAAUAAUAACGAGAC	–	–	13.1 nM	17.3 nM
GGAUAGGACAGAGGAUAUACGUGCUAGAGAUUCUAGCAAAAUUUCCUCACAUGAGGAUCACCCAUGUAGAAGGCUGUCCUAUCG	–	–	15.6 nM	321 nM
CCGGAAACGGGUAGCCUGACAUGAGGAUCACCCAUGUAAUACGAGGAUAUGGAUCCUAAUUGGAUCCAGAAGGUGUCAGGCUAC	862 nM	682 nM	–	–
GUGGCCCAGGCACAGGAUAUGUUUCUCGUAACAUGAGGAUCACCCAUGUGCCUAUGAGAUUGUUUGCAGAAGGGUGCACGCCACG	449 nM	24 nM	–	–
UUUUAACAUGAGGAUCACCCAUGUCGUUCAAAUCAAGGAUAUCAGGCGUGUGCACACGCCUGAGAAGGUGAAUCUC	135 nM	320 nM	–	–
UGUUGUAUUACAGGAUAUCUAUUGUUUUUUUUUAGAGAAGGGUAUUCACAUGAGGAUCACCCAUGUAUAUACGAGGAAGUUGUG	60.7 nM	71.3 nM	–	–
UCGACUAGCGCCAGUCGAACAUGAGGAUCACCCAUGUACUCCAGAAGGCCGCCCAAGAACGGAGUGGAGGAUAUGGAGGUUCUC	42.9 nM	30.4 nM	–	–
AGGAAGGGUGCUCCGGCGGGCCGAGCAGAAGGGUGAUUGGACAUGAGGAUCACCCAUGUAUAAACACAGGAUAUGCAAACGGGU	305 nM	13.1 nM	–	–
UUUUUGUGAGGAUAUCAGUAGUAGAACAAUAGUACUACUACUGAGAAGGUACAUGAGGAUCACCCAUGUUCCUC	–	–	19.4 nM	23.7 nM
AAAGCACGAGGAUAUACAUGAGGAUCACCCAUGUAUAACCAAAAAAAAAGAUCCUCAUGUAGAAGGCGUGCAAA	–	–	18.9 nM	16.8 nM
ACCGAACAUGAGGAUCACCCAUGUGAGGAUAUAGACGCGUAUUUAACGCGUAACAAAACUAGAAGGCACUGGGC	–	–	27.2 nM	16.1 nM
AAAAGACAUGAGGAUCACCCAUGUCAAGACGUGGGAGGAUAUGUAUGGAAACCAGACUGUACAGAAGGCCUUUGUC	46.8 nM	20.1 nM	–	–
UAUUUAUAAUAUUUUAACAUGAGGAUCACCCAUGUCGCUAGACAGGAUAUAUUUUAUUUGUUUAAGUAGAAGGGUCGUAGAUUU	166 nM	138 nM	–	–
AUCGGGAUUACAUGAGGAUCACCCAUGUCAGAACGGGUAGUUAGAAGGUGCCAUUAGGGAGAGGGUAAGGAUAUAAUUUUUGGC	14.6 nM	12.8 nM	–	–
UAUUCGUUCUAGAAGGUGCAUUUGUUAAACAUGCAAGGAUAUAGACAUGAGGAUCACCCAUGUCUAUGAGACAUCGGCCUCCUU	–	–	7.15 nM	24.9 nM
AGAAACUACGAGAAGGACAUGAAAAGUGCCGCAAACAUGAGGAUCACCCAUGUAGGAUAUCGUAGUUUCAGGAUCGUGAGAUCA	–	–	15.8 nM	108 nM
AACUUGUCAGGAUAUCUUACAUUUGCAUCUUAGUUACCAUUGGAGAAGGGACAUGAGGAUCACCCAUGUUUGGU	–	–	37.1 nM	32.2 nM
UCGUGAGGGACAGGAUAUGGACAUGAGGAUCACCCAUGUACAUGGGAAUAUAUACUGAAUUUAUACUAGAAGGGUUACAUAAAU	–	–	21.6 nM	16.1 nM
GGAUGACAAAGUCAUCCUAAACGAACAUGAGGAUCACCCAUGUAGGAUAUGCUACUGAAACAGUAGCAGAAGGACAUGUGCCUU	–	–	31.1 nM	211 nM
GCUGCGCGAGGAUAUGCGGUUUGUGCUUUGGGCCCUGGCGUACAUGAGGAUCACCCAUGUAGAAGGCGUGUGGG	–	–	43.6 nM	38.4 nM
UGUGCGUUGAUCUUCGAUCGGUGUACAUGAGGAUCACCCAUGUAGGAUAUUCAAAGACGCAGAUAGGAGAAGGACAUCGGAUUU	–	–	18.8 nM	17 nM
